From PubChem
EBI2 block – antagonists of human EBI2 receptor. P32249. EBI2 beta-arrestin recruitment, luminescence, 7a,25-OHC stimulated. inhibition, % at 5 µM. hit rate 0.81% among 360,000. AID 651636; in the data active = inhibition above about 38%;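 note: enzyme fragment complementation signal reports receptor beta-arrestin coupling in cells; 0% = agonist plus DMSO wells and 100% = wells without agonist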
hiPSC survival – enhancers of human iPSC single-cell survival. hit rate 0.044% among 360,000. hiPSC single-cell survival, ATPlite luminescence; 100% = ROCK inhibitor wells, 0% = DMSO. survival enhancement, % at 20 µM. AID 602274; in the data active = survival enhancement above about 18%;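 note: cells exposed to compounds for 16 hours before the ATP read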
APJ agonist – activates the human apelin receptor APJ | hit rate 0.11% among 330,000 | P35414 | activation, % at 20 µM | AID 2520 | CHO-K1 APJ PathHunter beta-arrestin, luminescence; 0% DMSO wells, 100% apelin;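 active = activation more than six SD over the plate average, tested at 20 µM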;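 note: 0% = DMSO alone and 100% = apelin-13 at 10 nM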
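Test system – PathHunter CHO-K1 APJ (AGTRL-1) beta-arrestin reporter cells · Input – 1000 cells/well · Compound – single test compound dose, 20 µM final, 1% DMSO · Times – compound stimulation 90 min at 25 °C, detection 60 min · Technique – beta-gal luminescence · Read-out basis – APJ–arrestin association signal · Control set – negative DMSO alone, positive Apelin-13 at 10 nM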
CXCR6 inh – CXCR6 (human) receptor inhibition; CHO-K1 PathHunter CXCR6 beta-arrestin, luminescence; hit rate 0.36% among 360,000; inhibition, % at 20 µM; O00574; in the data active = inhibition above about 34%, passing the limit was not always enough;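 note: antagonist mode with CXCL16 agonist at 10 nM final; 0% = 10 nM CXCL16 with DMSO and 100% = unstimulated wells without agonist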
APJ antagonist – APJ receptor antagonism. P35414. inhibition, % at 20 µM. hit rate 0.32% among 330,000. AID 2521. CHO-K1 APJ beta-arrestin complementation, luminescence;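 active = inhibition above about 40% at 20 µM, limit read from the data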;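 note: cells challenged with 10 nM apelin-13 agonist together with compound; plate controls were apelin-13 plus DMSO wells for no effect and DMSO wells lacking apelin-13 for full effect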
CCR6 antag – blocks CCL20-driven beta-arrestin recruitment at human CCR6. P51684. CHO-K1 CCR6 PathHunter beta-arrestin, luminescence, CCL20-stimulated. inhibition, % at 20 µM. hit rate 0.49% among 340,000;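 active = compounds whose inhibition of the agonist-driven luminescence signal at 20 µM reaches about 50%, limit read from the data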;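 note: cells stimulated with CCL20 at 14 nM final; plate controls were DMSO with CCL20 for no effect and DMSO without agonist for full effect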
Target sequence (P51684 whole entry, looked up): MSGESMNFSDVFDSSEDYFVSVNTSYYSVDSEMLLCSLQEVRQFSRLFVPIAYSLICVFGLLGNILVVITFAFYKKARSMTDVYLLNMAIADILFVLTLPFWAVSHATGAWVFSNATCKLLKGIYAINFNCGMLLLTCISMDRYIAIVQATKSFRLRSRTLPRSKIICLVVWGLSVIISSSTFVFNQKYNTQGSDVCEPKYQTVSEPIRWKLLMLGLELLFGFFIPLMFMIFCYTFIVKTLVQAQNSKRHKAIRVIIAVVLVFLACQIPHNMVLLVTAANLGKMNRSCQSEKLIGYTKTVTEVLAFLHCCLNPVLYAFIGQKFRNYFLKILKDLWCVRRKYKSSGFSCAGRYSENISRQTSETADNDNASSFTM
The depositor's hits bear a star; / = no result given. Most compounds without a hit are left out; they make up all but 1.5% or so of the library.

SMILES | EBI2 block | hiPSC survival | APJ agonist | CXCR6 inh | APJ antagonist | CCR6 antag
CCC(C)C1=CC(=Nc2c(C)n(C)n(-c3ccccc3)c2=O)C=C(C(C)CC)C1=O (stereo not drawn) | 32.7 | 0.6 | -6.3 | 32.9 | 9.0 | 50.8*
CC(NS(=O)(=O)c1ccc(Cl)cc1)C(=O)N1CCOCC1 (stereo not drawn) | -7.0 | 2.2 | 2.5 | 5.3 | -11.9 | 0.1
CCOC(=O)C1CCCN(C(=O)Cn2sc3nc(C)cc(C)c3c2=O)C1 (stereo not drawn) | -0.1 | 1.9 | 0.9 | 1.8 | -2.7 | 67.0*
Cc1ccc(C(=O)NCCCNC(=O)Cc2ccccc2)cn1 | -7.3 | -0.5 | -2.6 | -3.0 | -23.3 | 3.3
O=C(O)c1ccccc1NS(=O)(=O)c1cccc(-n2sc3ccccc3c2=O)c1 | 96.1* | -0.4 | 2.2 | -17.5 | -33.5 | -36.1
CC(=O)Nc1ccc(NC(=O)COC(=O)c2ccc(S(=O)(=O)N(C)c3ccccc3)cc2)cc1 | -1.9 | -0.5 | / | 3.0 | / | 14.3
O=C(COc1coc(CN2CCc3ccccc32)cc1=O)Nc1cccc(F)c1 | -2.7 | -0.6 | -6.9 | 5.7 | 15.7 | 6.2
CCOC(=O)N1CCN(C(=O)C2CCN(C(=O)c3ccccc3C)CC2)CC1 | 3.2 | -3.6 | / | 108.9* | / | /
Cc1ccc(S(=O)(=O)N(CCC(=O)NCC(c2ccccc2)N(C)C)c2ccccc2)cc1 (stereo not drawn) | 0.9 | 2.5 | / | 2.5 | / | 12.6
CCOc1ccc(NC(=O)CN2CCN(CC(=O)Nc3ccc(Cl)c(C(F)(F)F)c3)CC2)cc1 | 43.1* | -4.1 | -0.1 | -11.0 | -14.1 | -4.0
CCCOC(=O)C1NC(=O)N2C(C(=O)OCCC)C(C)(C)S[C@H]12 (stereo partly drawn) | -1.7 | 22.8* | -2.6 | -0.9 | -56.0 | -5.0
Cc1cccc(Cn2c(=O)n(Cc3ccco3)c(=O)c3ccccc32)c1 | 60.5* | 3.5 | -2.4 | 14.1 | 14.0 | 33.3
CC1(C)CC(=O)C(C=Nc2ccc(O)c(N=CC3=C(O)CC(C)(C)CC3=O)c2)=C(O)C1 | -3.4 | -1.3 | 0.0 | 22.5 | -11.4 | -13.8
NS(=O)(=O)c1ccc(Oc2ccc(S(N)(=O)=O)cc2)cc1 | -5.2 | 0.7 | 0.9 | 3.9 | 0.0 | -0.5
O=C1OC2(c3ccccc31)c1cc(I)c(O)c(I)c1Oc1c2cc(I)c(O)c1I | / | / | -9.3 | / | 45.7* | /
Cc1ccc(C)c(C(=O)NCCN(C)C)c1 | -1.5 | 1.3 | -2.5 | -0.2 | -16.3 | -3.6
O=C(CN1C(=O)/C(=C\c2ccccc2Br)Oc2ccccc21)NCCCN1CCOCC1 | 3.8 | -0.2 | -3.8 | 1.1 | 16.9 | 68.2*
O=C(COc1cccc(Br)c1)NN=C1c2ccccc2-c2ccccc21 | -2.0 | 1.2 | -1.3 | -5.6 | 2.2 | 8.2
COc1ccc(/C=N\NC(=O)c2cc(O)c(O)c(O)c2)cc1COc1ccc(C(=O)OCC(C)C)cc1 | 4.3 | 0.8 | 4.5 | 8.9 | 11.6 | 54.7*
O=C(Nc1cc(Cl)cc2c1-c1ccc(Cl)cc1C2O)C(Cl)Cl (stereo not drawn) | 44.1* | 0.2 | / | -0.6 | / | 29.8
O=C(Nc1cccnc1Cl)c1cccnc1Cl | -6.0 | 23.4* | 0.5 | 4.9 | -11.3 | -14.1
Cc1ccc(P(=O)(O)c2ccc(C)cc2)cc1 | -0.9 | 2.9 | 2.1 | 3.0 | 3.0 | 3.1
CC(C)CNc1nnnc2c1sc1nc(N3CCOCC3)c3c(c12)CC(C)(C)SC3 | 26.3 | -0.4 | -2.1 | 12.3 | 9.6 | 4.7
O=C(O)c1ccccc1C(=O)NCC(O)COCC1CC=CCC1 (stereo not drawn) | 0.6 | 28.3* | 1.1 | 3.4 | -5.0 | 11.0
Cc1c(Cl)cccc1N1C(=O)C(N2C(=O)c3cccc([N+](=O)[O-])c3C2=O)C1c1cccs1 (stereo not drawn) | 48.1* | -1.7 | 0.3 | -5.6 | -9.0 | -36.7
O=C(NC(c1ccccc1)c1ccc2ccccc2n1)C1CCN(Cc2ccc(Oc3ccccc3)cc2)CC1 (stereo not drawn) | 15.0 | -0.3 | / | 6.3 | / | /
O=[N+]([O-])c1ccc(Nc2ccccc2)c2nonc12 | 12.8 | 0.6 | -8.5 | 31.9 | 51.7* | 51.3*
